# Assays:
# [1] = molecular target: T1, Prostaglandin E2 receptor EP3 subtype (Mus musculus, UniProt P30557); experiment: Displacement of [3H]PGE2 from mouse EP3 receptor expressed in CHO cells after 60 mins by scintillation counting; assay type: cell-based
# T1 sequence (P30557 whole entry): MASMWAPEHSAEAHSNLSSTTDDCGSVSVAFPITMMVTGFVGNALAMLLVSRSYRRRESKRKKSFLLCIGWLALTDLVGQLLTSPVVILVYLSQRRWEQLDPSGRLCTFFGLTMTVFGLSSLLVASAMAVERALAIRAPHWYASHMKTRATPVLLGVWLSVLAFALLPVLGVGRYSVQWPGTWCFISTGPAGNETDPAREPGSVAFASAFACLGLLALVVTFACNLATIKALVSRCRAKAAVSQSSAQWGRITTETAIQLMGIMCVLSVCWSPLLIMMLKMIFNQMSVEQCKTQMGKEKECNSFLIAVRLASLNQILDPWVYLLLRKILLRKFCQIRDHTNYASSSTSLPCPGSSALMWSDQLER
# [2] = molecular target: Prostaglandin E2 receptor EP4 subtype (Rattus norvegicus, UniProt P43114); experiment: Agonist activity at rat EP4 receptor expressed in CHO cells assessed as cAMP production after 10 mins by radioimmunoassay; assay type: functional, cell-based
# Sequence of Prostaglandin E2 receptor EP4 subtype (Rattus norvegicus, UniProt P43114) (P43114 whole entry): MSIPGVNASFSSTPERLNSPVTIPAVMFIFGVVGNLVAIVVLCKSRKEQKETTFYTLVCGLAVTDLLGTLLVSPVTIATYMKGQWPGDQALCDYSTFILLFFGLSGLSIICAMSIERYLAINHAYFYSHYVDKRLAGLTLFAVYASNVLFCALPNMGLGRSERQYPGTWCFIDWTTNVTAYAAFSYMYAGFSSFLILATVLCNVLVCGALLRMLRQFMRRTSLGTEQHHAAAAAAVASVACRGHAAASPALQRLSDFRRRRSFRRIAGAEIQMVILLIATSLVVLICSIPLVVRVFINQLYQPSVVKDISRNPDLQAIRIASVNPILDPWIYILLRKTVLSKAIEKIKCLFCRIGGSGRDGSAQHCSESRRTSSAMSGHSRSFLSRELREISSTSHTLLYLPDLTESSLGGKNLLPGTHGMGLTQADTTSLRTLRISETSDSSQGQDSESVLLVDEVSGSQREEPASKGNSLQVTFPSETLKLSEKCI
# [3] = molecular target: Prostaglandin E2 receptor EP4 subtype (Mus musculus, UniProt P32240); experiment: Displacement of [3H]PGE2 from mouse EP4 receptor expressed in CHO cells after 60 mins by scintillation counting; assay type: cell-based
# Sequence of Prostaglandin E2 receptor EP4 subtype (Mus musculus, UniProt P32240) (P32240 whole entry): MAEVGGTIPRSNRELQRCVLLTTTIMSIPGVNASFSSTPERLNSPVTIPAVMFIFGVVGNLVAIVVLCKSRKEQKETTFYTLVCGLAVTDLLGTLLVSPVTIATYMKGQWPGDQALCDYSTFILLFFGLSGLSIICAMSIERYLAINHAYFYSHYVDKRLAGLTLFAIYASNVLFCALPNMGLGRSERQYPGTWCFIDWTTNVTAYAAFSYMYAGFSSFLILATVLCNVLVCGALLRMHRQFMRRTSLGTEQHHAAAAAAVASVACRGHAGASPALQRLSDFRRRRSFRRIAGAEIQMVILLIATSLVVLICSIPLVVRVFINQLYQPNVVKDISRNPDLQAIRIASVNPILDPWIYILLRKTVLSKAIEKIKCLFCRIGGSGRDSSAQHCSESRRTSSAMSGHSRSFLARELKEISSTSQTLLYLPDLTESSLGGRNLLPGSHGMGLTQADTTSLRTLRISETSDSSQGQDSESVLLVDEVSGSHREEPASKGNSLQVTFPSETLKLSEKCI
# [4] = molecular target: Prostaglandin E2 receptor EP2 subtype (Mus musculus, UniProt Q62053); experiment: Displacement of [3H]PGE2 from mouse EP2 receptor expressed in CHO cells after 60 mins by scintillation counting; assay type: cell-based
# Sequence of Prostaglandin E2 receptor EP2 subtype (Mus musculus, UniProt Q62053) (Q62053 whole entry): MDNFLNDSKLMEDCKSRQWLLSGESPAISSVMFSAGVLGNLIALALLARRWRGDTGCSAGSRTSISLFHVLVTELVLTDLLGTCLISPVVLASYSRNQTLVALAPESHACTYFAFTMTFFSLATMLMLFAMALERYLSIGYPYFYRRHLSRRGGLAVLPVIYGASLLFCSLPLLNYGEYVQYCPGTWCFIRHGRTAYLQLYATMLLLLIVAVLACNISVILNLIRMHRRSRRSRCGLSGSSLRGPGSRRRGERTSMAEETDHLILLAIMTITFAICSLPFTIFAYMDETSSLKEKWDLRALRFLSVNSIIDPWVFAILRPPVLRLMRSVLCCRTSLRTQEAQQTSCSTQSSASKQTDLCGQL
# [5] = molecular target: T2, Prostaglandin E2 receptor EP1 subtype (Mus musculus, UniProt P35375); experiment: Displacement of [3H]PGE2 from mouse EP1 receptor expressed in CHO cells after 20 mins by scintillation counting; assay type: cell-based
# T2 sequence (P35375 whole entry): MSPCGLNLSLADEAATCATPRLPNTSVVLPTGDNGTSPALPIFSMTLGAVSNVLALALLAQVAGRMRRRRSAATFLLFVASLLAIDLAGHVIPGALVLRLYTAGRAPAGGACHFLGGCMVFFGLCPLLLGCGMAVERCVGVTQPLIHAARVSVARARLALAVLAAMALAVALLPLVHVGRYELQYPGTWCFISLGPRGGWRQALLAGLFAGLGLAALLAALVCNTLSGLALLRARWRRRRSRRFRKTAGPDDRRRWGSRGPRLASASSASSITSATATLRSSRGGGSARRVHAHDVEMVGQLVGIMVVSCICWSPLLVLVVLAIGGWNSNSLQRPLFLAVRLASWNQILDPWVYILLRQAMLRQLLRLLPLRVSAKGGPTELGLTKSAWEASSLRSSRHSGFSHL
# [6] = Drug release from PLGA microsphere assessed as compound remaining in microsphere at 100 ug/ml after 7 days; assay type: physicochemical; conditions: 168 h
# [7] = tested on: Rattus norvegicus; experiment: Induction of bone fracture healing in CrJ:CD(SD)IGS rat assessed as breaking strength of fractured fibulae at 100 ug/kg administered tropically as PLGA microsphere formulation measured after 17 days relative to control; assay type: functional
# Procedure, shortened: (§1)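 Male Sprague–Dawley rats, 8 weeks old. Under sodium pentobarbital (30–50 mg/kg) the left fibula midshaft was exposed and cut. Compound in PLGA microspheres injected topically at the fracture. At 17 days fibulae removed for three-point destructive bending; breaking strength expressed as % of the mean of nonfractured fibulae from intact rats, with vehicle-treated fractured controls.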
# [8] = tested on: Rattus norvegicus; experiment: Induction of bone fracture healing in CrJ:CD(SD)IGS rat assessed as breaking strength of fractured fibulae at 30 ug/kg administered tropically as PLGA microsphere formulation measured after 17 days relative to control; assay type: functional; procedure, shortened: as §1
# [9] = Drug release from PLGA microsphere assessed as compound remaining in microsphere at 100 ug/ml after 14 days; assay type: physicochemical; conditions: 336 h
# [10] = tested on: Rattus norvegicus; experiment: Induction of bone fracture healing in CrJ:CD(SD)IGS rat assessed as breaking strength of fractured fibulae at 10 ug/kg administered tropically as PLGA microsphere formulation measured after 17 days relative to control; assay type: functional; procedure, shortened: as §1
# [11] = molecular target: Prostaglandin E2 receptor EP2 subtype (Rattus norvegicus, UniProt Q62928); experiment: Agonist activity at rat EP2 receptor expressed in CHO cells assessed as cAMP production after 10 mins by radioimmunoassay; assay type: functional, cell-based
# Sequence of Prostaglandin E2 receptor EP2 subtype (Rattus norvegicus, UniProt Q62928) (Q62928 whole entry): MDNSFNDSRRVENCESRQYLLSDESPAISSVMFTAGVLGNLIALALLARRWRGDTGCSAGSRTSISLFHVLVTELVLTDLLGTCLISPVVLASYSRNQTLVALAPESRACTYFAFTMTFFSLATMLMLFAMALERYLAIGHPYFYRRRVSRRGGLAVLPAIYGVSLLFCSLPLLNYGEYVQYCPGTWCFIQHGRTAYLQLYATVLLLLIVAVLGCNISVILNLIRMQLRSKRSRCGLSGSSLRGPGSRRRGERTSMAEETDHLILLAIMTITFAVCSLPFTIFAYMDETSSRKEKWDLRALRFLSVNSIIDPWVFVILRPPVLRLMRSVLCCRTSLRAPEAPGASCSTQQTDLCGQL
# Procedure, shortened: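 CHO cells expressing rat EP2 receptor, seeded 1 × 10^5 cells/well and grown 2 days; washed, incubated 10 min at 37 °C in MEM with 2 µM diclofenac, then preincubated 10 min in assay medium with 1% BSA. Compound added, 10 min at 37 °C, stopped with ice-cold 10% trichloroacetic acid; cAMP measured by radioimmunoassay.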
# [12] = tested on: Rattus norvegicus; experiment: Induction of bone fracture healing in CrJ:CD(SD)IGS rat assessed as breaking strength of fractured fibulae at 3 ug/kg administered tropically as PLGA microsphere formulation measured after 17 days relative to control; assay type: functional; procedure, shortened: as §1
# [13] = tested on: Rattus norvegicus; experiment: Induction of bone fracture healing in CrJ:CD(SD)IGS rat assessed as breaking strength of fractured fibulae at 300 ug/kg administered tropically as PLGA microsphere formulation measured after 17 days relative to control; assay type: functional; procedure, shortened: as §1
# [14] = tested on: Rattus norvegicus; experiment: Induction of bone fracture healing in CrJ:CD(SD)IGS rat assessed as breaking strength of fractured fibulae administered tropically as PLGA microsphere formulation measured after 17 days relative to control; assay type: functional, organism-based; procedure, shortened: as §1
# [15] = Drug release from PLGA microsphere assessed as compound remaining in microsphere at 100 ug/ml after 21 days; assay type: physicochemical; conditions: 504 h
# [16] = Drug release from PLGA microsphere assessed as compound remaining in microsphere at 100 ug/ml after 28 days; assay type: physicochemical; conditions: 672 h
# [17] = tested on: Rattus norvegicus; experiment: Induction of bone fracture healing in CrJ:CD(SD)IGS rat assessed as breaking strength of fractured fibulae at 1 ug/kg administered tropically as PLGA microsphere formulation measured after 17 days relative to control; assay type: functional; procedure, shortened: as §1
Ki [1],EC50 [2],Ki [3],Ki [4],Ki [5],Activity [6],Activity [9],EC50 [11],Activity [15],Activity [16],SMILES,Activity [7],Activity [8],Activity [10],Activity [12],Activity [13],Activity [14],Activity [17]
> 10 µM,86 nM,4.8 nM,6100 nM,> 10 µM,,,,,,O=C(O)CCCSCCN1C(=O)CC[C@@H]1/C=C/[C@@H](O)Cc1cccc(-c2ccccn2)c1,,,,,,,
> 10 µM,1.6 nM,0.16 nM,56 nM,0.2 µM,100%,95%,3200 nM,86.6%,87.6%,Cc1ccc2nc(-c3cccc(C[C@H](O)/C=C/[C@H]4CCC(=O)N4CCSc4nc(C(=O)O)cs4)c3)oc2c1,124.6%,71.6%,87.1%,84.4%,167.4%,Dose-dependent effect,
> 10 µM,19 nM,4.7 nM,> 10000 nM,> 10 µM,,,,,,O=C(O)CCCSCCN1C(=O)CC[C@@H]1/C=C/[C@@H](O)Cc1cccc(OCc2cccnc2)c1,,,,,,,
> 10 µM,15 nM,1.7 nM,9.2 nM,5.4 µM,,,4600 nM,,,COc1ccc(-c2cccc(C[C@H](O)/C=C/[C@H]3CCC(=O)N3CCSc3nc(C(=O)O)cs3)c2)cc1,,,,,,,
> 10 µM,13 nM,0.19 nM,15 nM,8 µM,,,2700 nM,,,O=C(O)c1csc(SCCN2C(=O)CC[C@@H]2/C=C/[C@@H](O)Cc2cccc(-c3nc4ccccc4s3)c2)n1,,,,,,,
> 10 µM,160 nM,3.5 nM,23 nM,2.4 µM,,,> 10000 nM,,,Cc1ccc(-c2cccc(C[C@H](O)/C=C/[C@H]3CCC(=O)N3CCSc3nc(C(=O)O)cs3)c2)c(C)c1,,,,,,,
> 10 µM,28 nM,4.4 nM,> 10000 nM,7.1 µM,,,,,,O=C(O)CCCSCCN1C(=O)CC[C@@H]1/C=C/[C@@H](O)Cc1cccc(N2Cc3ccccc3C2)c1,,,,,,,
> 10 µM,15 nM,0.43 nM,2 nM,6.1 µM,,,380 nM,,,Cc1ccc(-c2cccc(C[C@H](O)/C=C/[C@H]3CCC(=O)N3CCSc3nc(C(=O)O)cs3)c2)cc1,,,,,,,
> 10 µM,28 nM,0.21 nM,22 nM,7.7 µM,,,8500 nM,,,Cc1cccc2oc(-c3cccc(C[C@H](O)/C=C/[C@H]4CCC(=O)N4CCSc4nc(C(=O)O)cs4)c3)nc12,,,,,,,
> 10 µM,96 nM,0.6 nM,2100 nM,> 10 µM,,,,,,O=C(O)CCCSCCN1C(=O)CC[C@@H]1/C=C/[C@@H](O)Cc1cccc(-c2ccc3ccccc3c2)c1,,,,,,,
> 10 µM,21 nM,0.35 nM,1.5 nM,2.5 µM,,,1400 nM,,,Cc1ccc(-c2cccc(C[C@H](O)/C=C/[C@H]3CCC(=O)N3CCSc3nc(C(=O)O)cs3)c2)cc1C,,,,,,,
> 10 µM,85 nM,0.28 nM,3500 nM,> 10 µM,,,,,,O=C(O)CCCSCCN1C(=O)CC[C@@H]1/C=C/[C@@H](O)Cc1cccc(-c2ccc3[nH]ccc3c2)c1,,,,,,,
1.7 µM,5.3 nM,0.12 nM,2.1 nM,2.7 µM,95.7%,88.6%,1500 nM,80.1%,60.8%,O=C(O)c1csc(SCCN2C(=O)CC[C@@H]2/C=C/[C@@H](O)Cc2cccc(-c3cc4ccccc4o3)c2)n1,,116.6%,104.2%,83.3%,,Dose-dependent effect,76.1%
> 10 µM,0.61 nM,0.89 nM,> 10000 nM,> 10 µM,,,,,,O=C(O)CCCSCCN1C(=O)CC[C@@H]1/C=C/[C@@H](O)Cc1cccc(OCc2ccccn2)c1,,,,,,,
> 10 µM,46 nM,28 nM,> 10000 nM,> 10 µM,,,,,,O=C(O)CCCSCCN1C(=O)CC[C@@H]1/C=C/[C@@H](O)Cc1cccc(OCc2ccncc2)c1,,,,,,,
,5.7 nM,,,,,,,,,Cc1cccc(C[C@H](O)/C=C/[C@H]2CCC(=O)N2CCSCCCC(=O)O)c1,,,,,,,
> 10 µM,9.7 nM,0.25 nM,22 nM,0.68 µM,,,> 10000 nM,,,O=C(O)c1csc(SCCN2C(=O)CC[C@@H]2/C=C/[C@@H](O)Cc2cccc(-c3nc4cc(Cl)ccc4s3)c2)n1,,,,,,,
> 10 µM,13 nM,0.2 nM,1700 nM,5 µM,,,,,,O=C(O)CCCSCCN1C(=O)CC[C@@H]1/C=C/[C@@H](O)Cc1cccc(-c2nc3ccccc3o2)c1,,,,,,,
> 10 µM,3.2 nM,0.36 nM,720 nM,> 10 µM,,,,,,O=C(O)CCCSCCN1C(=O)CC[C@@H]1/C=C/[C@@H](O)Cc1cccc(-c2nc3ccccc3s2)c1,,,,,,,
> 10 µM,52 nM,1.1 nM,> 10000 nM,> 10 µM,,,,,,O=C(O)CCCSCCN1C(=O)CC[C@@H]1/C=C/[C@@H](O)Cc1cccc(-c2ccccc2)c1,,,,,,,
> 10 µM,7.7 nM,0.15 nM,24 nM,3.2 µM,,,> 10000 nM,,,Cc1cc(C)c2oc(-c3cccc(C[C@H](O)/C=C/[C@H]4CCC(=O)N4CCSc4nc(C(=O)O)cs4)c3)nc2c1,,,,,,,
> 10 µM,2.2 nM,0.12 nM,28 nM,> 10 µM,,,1600 nM,,,O=C(O)c1csc(SCCN2C(=O)CC[C@@H]2/C=C/[C@@H](O)Cc2cccc(-c3nc4ccccc4o3)c2)n1,,,,,,,
> 10 µM,4.9 nM,0.2 nM,67 nM,0.65 µM,,,> 10000 nM,,,O=C(O)c1csc(SCCN2C(=O)CC[C@@H]2/C=C/[C@@H](O)Cc2cccc(-c3nc4cc(Cl)ccc4o3)c2)n1,,,,,,,

# From ChEMBL document CHEMBL2034814, “Synthesis and evaluation of γ-lactam analogs of PGE₂ as EP4 and EP2/EP4 agonists” (Bioorg Med Chem, 2012)
